Measurements from ChEMBL document CHEMBL2375357, “Design, synthesis and cytotoxicity of cell death mechanism of rotundic acid derivatives” (Bioorg Med Chem Lett, 2013).
Calls of active or inactive are those of the source. No cut-off for these calls is given here.

Tests used:
Assay type in all cases: functional, cell-based
[1] = system: A-375; assay: Cytotoxicity against human A375 cells after 24 hrs by MTT assay; settings: A-375, 24 h
Outline: (§1)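 MTT antiproliferative assay on human tumour lines A-375 (melanoma), SPC-A1 (lung adenocarcinoma), HeLa (cervical), HepG2 (hepatoma) and NCI-H446 (small cell lung cancer). Parent rotundic acid run alongside as positive control. IC50 given as mean ± SD, n = 3, each experiment repeated at least three times. Values above 100 μM reported as >100.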

[2] = Cytotoxicity against human SPC-A1 cells after 24 hrs by MTT assay; settings: SPCA1, 24 h; outline: as §1
[3] = system: HeLa; assay: Cytotoxicity against human HeLa cells after 24 hrs by MTT assay; outline: as §1
[4] = system: NCI-H446; assay: Cytotoxicity against human NCI-H446 cells after 24 hrs by MTT assay; settings: NCI-H446, 24 h; outline: as §1
[5] = system: HepG2; assay: Cytotoxicity against human HepG2 cells after 24 hrs by MTT assay; settings: HepG2, 24 h; outline: as §1
[6] = system: HeLa; assay: Induction of apoptosis in human HeLa cells assessed as decrease in Bcl2 expression after 24 hrs by Western blot analysis
Outline: (§2)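 HeLa cells treated 24 h at 10, 20 and 40 μM. Cisplatin (10 μg/ml) served as positive-control treatment, with an untreated control group for comparison. Bax, Bcl-2, cytochrome C, caspase-3 and cleaved caspase-3 protein levels detected by western blot. Bax/Bcl-2 ratio derived from the band levels. Significance tested against the control group.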

[7] = system: HeLa; assay: Induction of apoptosis in human HeLa cells assessed as increase in ratio of Bax to Bcl2 expression after 24 hrs by Western blot analysis; outline: as §2
[8] = system: HeLa; assay: Induction of apoptosis in human HeLa cells assessed as increase in Bax expression after 24 hrs by Western blot analysis; outline: as §2
[9] = system: HeLa; assay: Induction of apoptosis in human HeLa cells assessed as increase in caspase 3 cleavage after 24 hrs by Western blot analysis; outline: as §2
[10] = system: HeLa; assay: Induction of apoptosis in human HeLa cells assessed as increase in cytochrome C expression after 24 hrs by Western blot analysis; outline: as §2
[11] = system: HeLa; assay: Induction of apoptosis in human HeLa cells assessed as increase in caspase 3 expression at 10 to 40 uM after 24 hrs by Western blot analysis; outline: as §2

Work on `CC(=O)OC[C@@]1(C)[C@@H]2CC[C@]3(C)[C@H](CC=C4[C@H]5[C@](C(=O)NCCCO)(CC[C@@H](C)[C@@]5(C)O)CC[C@]43C)[C@@]2(C)CC[C@@H]1OC(C)=O` yielded an IC50 [1] of 3.28 µM, an IC50 [2] of 13.4 µM and an IC50 [3] of 6.97 µM. It also gave an IC50 [4] of 5.08 µM and an IC50 [5] of 5.49 µM.
Work on `CC(=O)OCCCNC(=O)[C@]12CC[C@@H](C)[C@@](C)(O)[C@H]1C1=CC[C@@H]3[C@@]4(C)CC[C@H](OC(C)=O)[C@@](C)(COC(C)=O)[C@@H]4CC[C@@]3(C)[C@]1(C)CC2` yielded an IC50 [1] of 10.1 µM, an IC50 [2] of 12 µM and an IC50 [3] of 4.31 µM. For the same compound, the IC50 [4] was 12.8 µM and the IC50 [5] was 12 µM.
For `C[C@@H]1CC[C@]2(C(=O)NCCO)CC[C@]3(C)C(=CC[C@@H]4[C@@]5(C)CC[C@H](O)[C@@](C)(CO)[C@@H]5CC[C@]43C)[C@@H]2[C@]1(C)O`, the IC50 [1] was 21.4 µM, the IC50 [2] was > 100 µM and the IC50 [3] was > 100 µM. For the same compound, the IC50 [4] was 24.7 µM and the IC50 [5] was 45.6 µM.
With `CC(=O)OC[C@@]1(C)[C@@H]2CC[C@]3(C)[C@H](CC=C4[C@H]5[C@](C(=O)NCCO)(CC[C@@H](C)[C@@]5(C)O)CC[C@]43C)[C@@]2(C)CC[C@@H]1OC(C)=O` the Activity [6] was “Dose-dependent effect”, the IC50 [1] was 5.49 µM and the IC50 [2] was 3.61 µM. The Activity [7] was “Dose-dependent effect”, the IC50 [3] was 2.83 µM and the Activity [8] was “Dose-dependent effect”. For the same compound, the IC50 [4] was 6.67 µM, the Activity [9] was “Dose-dependent effect” and the Activity [10] was “Active”. The IC50 [5] was 4.4 µM and the Activity [11] was “Active”.
Compound `C[C@@H]1CC[C@]2(C(=O)O)CC[C@]3(C)C(=CC[C@@H]4[C@@]5(C)CC[C@H](O)[C@@](C)(CO)[C@@H]5CC[C@]43C)[C@@H]2[C@]1(C)O` [ROTUNDIC ACID] has an IC50 [1] of 16.6 µM, an IC50 [2] of 84 µM and an IC50 [3] of 31.9 µM. For the same compound, the IC50 [4] was 11.4 µM and the IC50 [5] was 7.33 µM.
In the case of `CC(CO)NC(=O)[C@]12CC[C@@H](C)[C@@](C)(O)[C@H]1C1=CC[C@@H]3[C@@]4(C)CC[C@H](O)[C@@](C)(CO)[C@@H]4CC[C@@]3(C)[C@]1(C)CC2` (stereo partly specified), the IC50 [1] is reported as 35.5 µM, the IC50 [2] is reported as > 100 µM and the IC50 [3] is reported as 28.8 µM. The IC50 [4] was 39.8 µM and the IC50 [5] was 55.1 µM.
`CC(=O)OC[C@@]1(C)[C@@H]2CC[C@]3(C)[C@H](CC=C4[C@H]5[C@](C(=O)NCc6ccccc6)(CC[C@@H](C)[C@@]5(C)O)CC[C@]43C)[C@@]2(C)CC[C@@H]1OC(C)=O` gave an IC50 [1] of 13.7 µM, an IC50 [2] of 12.1 µM and an IC50 [3] of 19.2 µM. It also gave an IC50 [4] of 26.9 µM and an IC50 [5] of 19.5 µM.
In the case of `CC(=O)OCC(C)NC(=O)[C@]12CC[C@@H](C)[C@@](C)(O)[C@H]1C1=CC[C@@H]3[C@@]4(C)CC[C@H](OC(C)=O)[C@@](C)(COC(C)=O)[C@@H]4CC[C@@]3(C)[C@]1(C)CC2` (stereo partly specified), the IC50 [1] is reported as 5.1 µM, the IC50 [2] is reported as 18.9 µM and the IC50 [3] is reported as 5.3 µM. The IC50 [4] was 14.7 µM and the IC50 [5] was 9.12 µM.
For `C[C@@H]1CC[C@]2(C(=O)NCc3ccccc3)CC[C@]3(C)C(=CC[C@@H]4[C@@]5(C)CC[C@H](O)[C@@](C)(CO)[C@@H]5CC[C@]43C)[C@@H]2[C@]1(C)O`, the IC50 [1] was > 100 µM, the IC50 [2] was > 100 µM and the IC50 [3] was 28.1 µM. For the same compound, the IC50 [4] was > 100 µM and the IC50 [5] was > 100 µM.
`CC(=O)OC[C@@]1(C)[C@@H]2CC[C@]3(C)[C@H](CC=C4[C@H]5[C@](C(=O)O)(CC[C@@H](C)[C@@]5(C)O)CC[C@]43C)[C@@]2(C)CC[C@@H]1OC(C)=O` showed an IC50 [1] of 11.4 µM, an IC50 [2] of 23.2 µM and an IC50 [3] of 13.1 µM. The IC50 [4] was 7.11 µM and the IC50 [5] was 6.85 µM.
`CC(=O)OCCNC(=O)[C@]12CC[C@@H](C)[C@@](C)(O)[C@H]1C1=CC[C@@H]3[C@@]4(C)CC[C@H](OC(C)=O)[C@@](C)(COC(C)=O)[C@@H]4CC[C@@]3(C)[C@]1(C)CC2` showed an IC50 [1] of 4.17 µM, an IC50 [2] of 9.37 µM and an IC50 [3] of 5.39 µM. The IC50 [4] was 18.6 µM and the IC50 [5] was 4.44 µM.
In the case of `CC(=O)OC[C@@]1(C)[C@@H]2CC[C@]3(C)[C@H](CC=C4[C@H]5[C@](C(=O)NC(C)CO)(CC[C@@H](C)[C@@]5(C)O)CC[C@]43C)[C@@]2(C)CC[C@@H]1OC(C)=O` (stereo partly specified), the IC50 [1] is reported as 4.77 µM, the IC50 [2] is reported as 12.9 µM and the IC50 [3] is reported as 11.3 µM. The IC50 [4] was 5.51 µM and the IC50 [5] was 7.3 µM.
`CC(=O)OC[C@@]1(C)[C@@H]2CC[C@]3(C)[C@H](CC=C4[C@H]5[C@](C(=O)Nc6ccccc6CO)(CC[C@@H](C)[C@@]5(C)O)CC[C@]43C)[C@@]2(C)CC[C@@H]1OC(C)=O` showed an IC50 [1] of 3.71 µM, an IC50 [2] of 8.09 µM and an IC50 [3] of 3.32 µM. It also gave an IC50 [4] of 7.03 µM and an IC50 [5] of 4.45 µM.
With `CC(=O)OCc1ccccc1NC(=O)[C@]12CC[C@@H](C)[C@@](C)(O)[C@H]1C1=CC[C@@H]3[C@@]4(C)CC[C@H](OC(C)=O)[C@@](C)(COC(C)=O)[C@@H]4CC[C@@]3(C)[C@]1(C)CC2` the IC50 [1] was 9.12 µM, the IC50 [2] was 13.2 µM and the IC50 [3] was 4.27 µM. The IC50 [4] was 69.7 µM and the IC50 [5] was 12.3 µM.
`C[C@@H]1CC[C@]2(C(=O)NCCCO)CC[C@]3(C)C(=CC[C@@H]4[C@@]5(C)CC[C@H](O)[C@@](C)(CO)[C@@H]5CC[C@]43C)[C@@H]2[C@]1(C)O` showed an IC50 [1] of 12.5 µM, an IC50 [2] of 83.2 µM and an IC50 [3] of 17.7 µM. It also gave an IC50 [4] of 20.9 µM and an IC50 [5] of 77.3 µM.
In the case of `CC(=O)OC[C@@]1(C)[C@@H]2CC[C@]3(C)[C@H](CC=C4[C@H]5[C@](C(=O)Nc6ccccc6)(CC[C@@H](C)[C@@]5(C)O)CC[C@]43C)[C@@]2(C)CC[C@@H]1OC(C)=O`, the IC50 [1] is reported as 17.7 µM, the IC50 [2] is reported as 16.2 µM and the IC50 [3] is reported as 15.8 µM. The IC50 [4] was 24.8 µM and the IC50 [5] was 22.2 µM.
In the case of `C[C@@H]1CC[C@]2(C(=O)Nc3ccccc3)CC[C@]3(C)C(=CC[C@@H]4[C@@]5(C)CC[C@H](O)[C@@](C)(CO)[C@@H]5CC[C@]43C)[C@@H]2[C@]1(C)O`, the IC50 [1] is reported as 70.8 µM, the IC50 [2] is reported as > 100 µM and the IC50 [3] is reported as 23.2 µM. For the same compound, the IC50 [4] was 70.8 µM and the IC50 [5] was 64.7 µM.
For `C[C@@H]1CC[C@]2(C(=O)Nc3ccccc3CO)CC[C@]3(C)C(=CC[C@@H]4[C@@]5(C)CC[C@H](O)[C@@](C)(CO)[C@@H]5CC[C@]43C)[C@@H]2[C@]1(C)O`, the IC50 [1] was 19 µM, the IC50 [2] was > 100 µM and the IC50 [3] was 12.3 µM. For the same compound, the IC50 [4] was 14 µM and the IC50 [5] was > 100 µM.
